Tests used:
Rattus norvegicus [1] = assay: Biodistribution of the radiolabeled compound (2-5 uCi) in rat lung 2 mins after i.v. administration; assay type: ADME, organism-based; conditions: in vivo, iv
Procedure, shortened: (§1)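 Rats given the 99mTc complex iv. At set times, blood was drawn by cardiac puncture and the animals were killed at once by cardiectomy. Organs were excised, weighed and gamma-counted. Percent dose per organ was found by comparing tissue radioactivity with suitable dilutions of the injected dose.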

Rattus norvegicus [2] = assay: Biodistribution of the radiolabeled compound (2-5 uCi) in rat blood 65 mins after i.v. administration; assay type: ADME, organism-based; conditions: in vivo, iv; procedure, shortened: as §1
Rattus norvegicus [3] = assay: Biodistribution of the radiolabeled compound (2-5 uCi) in rat brain 65 mins after i.v. administration; assay type: ADME, organism-based; conditions: in vivo, iv; procedure, shortened: as §1
Rattus norvegicus [4] = assay: Biodistribution of the radiolabeled compound (2-5 uCi) in rat kidney 2 mins after i.v. administration; assay type: ADME, organism-based; conditions: in vivo, iv; procedure, shortened: as §1
Rattus norvegicus [5] = assay: Biodistribution of the radiolabeled compound (2-5 uCi) in rat heart 2 mins after i.v. administration; assay type: ADME, organism-based; conditions: in vivo, iv; procedure, shortened: as §1
Rattus norvegicus [6] = assay: Biodistribution of the radiolabeled compound (2-5 uCi) in rat spleen 15 mins after i.v. administration; assay type: ADME, organism-based; conditions: in vivo, iv, 0.25 h; procedure, shortened: as §1
Rattus norvegicus [7] = assay: Biodistribution of the radiolabeled compound (2-5 uCi) in rat lung 15 mins after i.v. administration; assay type: ADME, organism-based; conditions: in vivo, iv, 0.25 h; procedure, shortened: as §1
Rattus norvegicus [8] = assay: Heart/blood ratio of the radiolabeled compound (2-5 uCi) in rat 15 mins after i.v. administration; conditions: in vivo, iv, 0.25 h
Rattus norvegicus [9] = assay: Biodistribution of the radiolabeled compound (2-5 uCi) in rat brain 15 mins after i.v. administration; assay type: ADME, organism-based; conditions: in vivo, iv, 0.25 h; procedure, shortened: as §1
Rattus norvegicus [10] = assay: Biodistribution of the radiolabeled compound (2-5 uCi) in rat blood 15 mins after i.v. administration; assay type: ADME, organism-based; conditions: in vivo, iv, 0.25 h; procedure, shortened: as §1
Rattus norvegicus [11] = assay: Biodistribution of the radiolabeled compound (2-5 uCi) in rat muscle 2 mins after i.v. administration; assay type: ADME, organism-based, Muscle tissue; conditions: in vivo, iv; procedure, shortened: as §1
Rattus norvegicus [12] = assay: Heart by blood ratio of the radiolabeled compound (2-5 uCi) in rat 65 mins after i.v. administration; conditions: in vivo, iv
Rattus norvegicus [13] = assay: Biodistribution of the radiolabeled compound (2-5 uCi) in rat spleen 65 mins after i.v. administration; assay type: ADME, organism-based; conditions: in vivo, iv; procedure, shortened: as §1
Rattus norvegicus [14] = assay: Biodistribution of the radiolabeled compound (2-5 uCi) in rat skin 15 mins after i.v. administration; assay type: ADME, organism-based, Zone of skin; conditions: in vivo, iv, 0.25 h; procedure, shortened: as §1
Rattus norvegicus [15] = assay: Biodistribution of the radiolabeled compound (2-5 uCi) in rat liver 2 mins after i.v. administration; assay type: ADME, organism-based; conditions: in vivo, iv; procedure, shortened: as §1
Rattus norvegicus [16] = assay: Biodistribution of the radiolabeled compound (2-5 uCi) in rat lung 65 mins after i.v. administration; assay type: ADME, organism-based; conditions: in vivo, iv; procedure, shortened: as §1
Rattus norvegicus [17] = assay: Heart by blood ratio of the radiolabeled compound (2-5 uCi) in rat 2 mins after i.v. administration; conditions: in vivo, iv
Rattus norvegicus [18] = assay: Biodistribution of the radiolabeled compound (2-5 uCi) in rat skin 65 mins after i.v. administration; assay type: ADME, organism-based, Zone of skin; conditions: in vivo, iv; procedure, shortened: as §1
Rattus norvegicus [19] = assay: Biodistribution of the radiolabeled compound (2-5 uCi) in rat blood 2 mins after i.v. administration; assay type: ADME, organism-based; conditions: in vivo, iv; procedure, shortened: as §1
[20] = Partition coefficient in buffer containing 0.1 M NaCl; assay type: ADME; conditions: octanol/water
Procedure, shortened: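 Octanol/buffer partition: the 99mTc complex was shaken with 3 g 1-octanol plus 3 g 50 mM phosphate pH 7.4 containing 0.1 M NaCl. Vortexing was 3 × 1 min at room temperature, followed by 5 min centrifugation. Weighed samples from both layers were gamma-counted. Ratio = octanol counts/g over aqueous counts/g.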

[21] = Partition coefficient in buffer containing 0.1 M NH4PF6; assay type: ADME; conditions: octanol/water
Procedure, shortened: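 The 99mTc complex was mixed with 3 g each of 1-octanol and 50 mM phosphate buffer pH 7.4 containing 0.1 M NH4PF6. Tubes were vortexed three times for 1 min at room temperature and centrifuged 5 min. Weighed samples of each layer were gamma-counted. PC = counts per gram in octanol / counts per gram in aqueous.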

Rattus norvegicus [22] = assay: Biodistribution of the radiolabeled compound (2-5 uCi) in rat heart 15 mins after i.v. administration; assay type: ADME, organism-based; conditions: in vivo, iv, 0.25 h; procedure, shortened: as §1
Rattus norvegicus [23] = assay: Biodistribution of the radiolabeled compound (2-5 uCi) in rat liver 15 mins after i.v. administration; assay type: ADME, organism-based; conditions: in vivo, iv, 0.25 h; procedure, shortened: as §1
Rattus norvegicus [24] = assay: Biodistribution of the radiolabeled compound (2-5 uCi) in rat spleen 2 mins after i.v. administration; assay type: ADME, organism-based; conditions: in vivo, iv; procedure, shortened: as §1
Rattus norvegicus [25] = assay: Biodistribution of the radiolabeled compound (2-5 uCi) in rat liver 65 mins after i.v. administration; assay type: ADME, organism-based; conditions: in vivo, iv; procedure, shortened: as §1
Rattus norvegicus [26] = assay: Biodistribution of the radiolabeled compound (2-5 uCi) in rat kidney 15 mins after i.v. administration; assay type: ADME, organism-based; conditions: in vivo, iv, 0.25 h; procedure, shortened: as §1
Rattus norvegicus [27] = assay: Biodistribution of the radiolabeled compound (2-5 uCi) in rat muscle 65 mins after i.v. administration; assay type: ADME, organism-based, Muscle tissue; conditions: in vivo, iv; procedure, shortened: as §1
Rattus norvegicus [28] = assay: Biodistribution of the radiolabeled compound (2-5 uCi) in rat muscle 15 mins after i.v. administration; assay type: ADME, organism-based, Muscle tissue; conditions: in vivo, iv, 0.25 h; procedure, shortened: as §1
Rattus norvegicus [29] = assay: Biodistribution of the radiolabeled compound (2-5 uCi) in rat skin 2 mins after i.v. administration; assay type: ADME, organism-based, Zone of skin; conditions: in vivo, iv; procedure, shortened: as §1
Rattus norvegicus [30] = assay: Biodistribution of the radiolabeled compound (2-5 uCi) in rat kidney 65 mins after i.v. administration; assay type: ADME, organism-based; conditions: in vivo, iv; procedure, shortened: as §1
Rattus norvegicus [31] = assay: Biodistribution of the radiolabeled compound (2-5 uCi) in rat heart 65 mins after i.v. administration; assay type: ADME, organism-based; conditions: in vivo, iv; procedure, shortened: as §1
Rattus norvegicus [32] = assay: Biodistribution of the radiolabeled compound (2-5 uCi) in rat brain 2 mins after i.v. administration; assay type: ADME, organism-based; conditions: in vivo, iv; procedure, shortened: as §1

CC(C)(S)CN1CCCN(CC(C)(C)S)CC1
Biodistribution (Rattus norvegicus [1]): 0.56 dose/organ % | Biodistribution (Rattus norvegicus [2]): 0.77 dose/organ % | Biodistribution (Rattus norvegicus [3]): 0.007 dose/organ % | Biodistribution (Rattus norvegicus [4]): 19.37 dose/organ % | Biodistribution (Rattus norvegicus [5]): 0.42 dose/organ % | Biodistribution (Rattus norvegicus [6]): 0.26 dose/organ % | Biodistribution (Rattus norvegicus [7]): 0.28 dose/organ % | heart/blood ratio (Rattus norvegicus [8]): 3.33 | Biodistribution (Rattus norvegicus [9]): 0.01 dose/organ % | Biodistribution (Rattus norvegicus [10]): 1.14 dose/organ % | Biodistribution (Rattus norvegicus [11]): 9.08 dose/organ % | heart/blood ratio (Rattus norvegicus [12]): 4.8 | Biodistribution (Rattus norvegicus [13]): 0.22 dose/organ % | Biodistribution (Rattus norvegicus [14]): 5.16 dose/organ % | Biodistribution (Rattus norvegicus [15]): 25.92 dose/organ % | Biodistribution (Rattus norvegicus [16]): 0.23 dose/organ % | heart/blood ratio (Rattus norvegicus [17]): 1.18 | Biodistribution (Rattus norvegicus [18]): 6.8 dose/organ % | Biodistribution (Rattus norvegicus [19]): 3.57 dose/organ % | Partition coefficient [20]: 1.19 | Partition coefficient [21]: 11.5 | Biodistribution (Rattus norvegicus [22]): 0.38 dose/organ % | Biodistribution (Rattus norvegicus [23]): 27.48 dose/organ % | Biodistribution (Rattus norvegicus [24]): 0.41 dose/organ % | Biodistribution (Rattus norvegicus [25]): 15.23 dose/organ % | Biodistribution (Rattus norvegicus [26]): 15.9 dose/organ % | Biodistribution (Rattus norvegicus [27]): 8.66 dose/organ % | Biodistribution (Rattus norvegicus [28]): 6.98 dose/organ % | Biodistribution (Rattus norvegicus [29]): 7.45 dose/organ % | Biodistribution (Rattus norvegicus [30]): 4.26 dose/organ % | Biodistribution (Rattus norvegicus [31]): 0.37 dose/organ % | Biodistribution (Rattus norvegicus [32]): 0.04 dose/organ %

CC(C)(S)CN1CCN(CC(C)(C)S)CC1
Biodistribution (Rattus norvegicus [1]): 0.62 dose/organ % | Biodistribution (Rattus norvegicus [2]): 0.7 dose/organ % | Biodistribution (Rattus norvegicus [3]): 0.003 dose/organ % | Biodistribution (Rattus norvegicus [4]): 15.71 dose/organ % | Biodistribution (Rattus norvegicus [5]): 0.21 dose/organ % | Biodistribution (Rattus norvegicus [6]): 0.25 dose/organ % | Biodistribution (Rattus norvegicus [7]): 0.23 dose/organ % | heart/blood ratio (Rattus norvegicus [8]): 0.5 | Biodistribution (Rattus norvegicus [9]): 0.01 dose/organ % | Biodistribution (Rattus norvegicus [10]): 2 dose/organ % | Biodistribution (Rattus norvegicus [11]): 10.67 dose/organ % | heart/blood ratio (Rattus norvegicus [12]): 1 | Biodistribution (Rattus norvegicus [13]): 0.08 dose/organ % | Biodistribution (Rattus norvegicus [14]): 14.13 dose/organ % | Biodistribution (Rattus norvegicus [15]): 31.81 dose/organ % | Biodistribution (Rattus norvegicus [16]): 0.12 dose/organ % | heart/blood ratio (Rattus norvegicus [17]): 0.29 | Biodistribution (Rattus norvegicus [18]): 7.13 dose/organ % | Biodistribution (Rattus norvegicus [19]): 7.16 dose/organ % | Partition coefficient [20]: 1.09 | Partition coefficient [21]: 10.75 | Biodistribution (Rattus norvegicus [22]): 0.1 dose/organ % | Biodistribution (Rattus norvegicus [23]): 29.63 dose/organ % | Biodistribution (Rattus norvegicus [24]): 0.57 dose/organ % | Biodistribution (Rattus norvegicus [25]): 20.2 dose/organ % | Biodistribution (Rattus norvegicus [26]): 9.43 dose/organ % | Biodistribution (Rattus norvegicus [27]): 5.06 dose/organ % | Biodistribution (Rattus norvegicus [28]): 10.12 dose/organ % | Biodistribution (Rattus norvegicus [29]): 6.65 dose/organ % | Biodistribution (Rattus norvegicus [30]): 1.09 dose/organ % | Biodistribution (Rattus norvegicus [31]): 0.07 dose/organ % | Biodistribution (Rattus norvegicus [32]): 0.03 dose/organ %

Reference: ChEMBL document CHEMBL1126014, “New conformationally restricted 99mTc N2S2 complexes as myocardial perfusion imaging agents” (J Med Chem, 1992)
